Published values from different studies.
Lines come from different studies, so protocols differ.
PTGS2: Prostaglandin G/H synthase 2 (PTGS2, Homo sapiens, UniProt P35354)
DYRK3: Dual specificity tyrosine-phosphorylation-regulated kinase 3 (DYRK3, Homo sapiens, UniProt O43781)
DYRK1B: Dual specificity tyrosine-phosphorylation-regulated kinase 1B (DYRK1B, Homo sapiens, UniProt Q9Y463)
BRWD1 BD2: Bromodomain and WD repeat-containing protein 1, BD2 (BRWD1, Homo sapiens, UniProt Q9NSI6)
NUAK1: NUAK family SNF1-like kinase 1 (NUAK1, Homo sapiens, UniProt O60285)

COc1ccc(-c2cc(=O)c3c(O)cc(O[C@@H]4O[C@H](CO)[C@@H](O)[C@H](O)[C@H]4O)cc3o2)cc1O — inhibition (PTGS2; enzyme activity, inhibitor; 0.98 µg/mL): 72.2%
Cn1nnc2ccc(NC(=O)c3cccc(C(=O)O)c3)cc21 — ΔTm (CREB-binding protein, bromodomain (CREBBP, Homo sapiens, UniProt Q92793); thermal stability, DSF; 100 µM): 2 °C
Cc1ccc(NC(=O)c2ccc(C)c(C(F)(F)F)c2)cc1C#Cc1nn(C2CCC(O)CC2)c2ncnc(N)c12 (stereo not drawn) — remaining signal (Rho-associated protein kinase 2 (Rock2, Rattus norvegicus, UniProt Q62868); cell-free assay; 10 µM): 85%
N#Cc1cccc(Nc2nc3cc(C(=O)O)ccc3c3cnccc23)c1 — remaining activity (DYRK3; enzyme activity, inhibitor, radiometric; 1 µM): 0%
Cc1cnc(Nc2ccc(OCCN3CCCC3)cc2)nc1Nc1cccc(S(=O)(=O)NC(C)(C)C)c1 — ΔTm (Transcription intermediary factor 1-beta (TRIM28, Homo sapiens, UniProt Q13263); thermal stability, DSF; 10 µM): 0.08 °C
N#Cc1cccc(Nc2nc3cc(C(=O)O)ccc3c3cncnc23)c1 — remaining activity (DYRK1B; enzyme activity, inhibitor, radiometric; 1 µM): 87%
Nc1ncnc2occ(-c3ccc(NC(=O)Nc4cc(C(F)(F)F)ccc4F)cc3)c12 — remaining signal (Cyclin-dependent kinase-like 5 (CDKL5, Homo sapiens, UniProt O76039); cell-free assay; 20 µM): 4.3%
Cc1cc2c(cc1N1C(=O)c3cccc4c(Cl)ccc(c34)C1=O)n(C)c(=O)n2C — ΔTm (BRWD1 BD2; thermal stability, DSF; 10 µM): -1.4 °C
CN(C)C1CCN(CC#Cc2nn(C3CCCC3)c3nc(NCc4ccccc4)ncc23)C1 (stereo not drawn) — inhibition (NUAK1; enzyme activity, inhibitor, FRET; 0.1 µM): 0%
Oc1ccc(-c2nc(-c3ccncc3)c(-c3ccc(F)cc3)[nH]2)cc1 — ΔTm (Bromodomain testis-specific protein, BD1 (BRDT, Homo sapiens, UniProt Q58F21); thermal stability, DSF; 10 µM): -0.47 °C
CC(CCC(=O)NCC(=O)O)C1CCC2C3CCC4CC(O)CCC4(C)C3CC(O)C12C (stereo not drawn) — ΔTm (Serine hydroxymethyltransferase, mitochondrial (SHMT2, Homo sapiens, UniProt P34897); thermal stability; 50 µM): 12.3 °C
O=C(O)c1ccc2c(c1)nc(Nc1ccc(Cl)cc1)c1ccncc12 — remaining activity (DYRK3; enzyme activity, inhibitor, radiometric; 1 µM): 2%
O=C(NCCCNc1nc(Nc2cccc(CN3CCOCC3)c2)ncc1C1CC1)C1CCC1 — remaining activity (Inhibitor of nuclear factor kappa-B kinase subunit epsilon (IKBKE, Homo sapiens, UniProt Q14164); enzyme activity, inhibitor, radiometric; 1 µM): 4%
C[S+]([O-])c1ccc(-c2nc(-c3ccncc3)c(-c3ccc(F)cc3)[nH]2)cc1 (stereo not drawn) — ΔTm (BRWD1 BD2; thermal stability, DSF; 10 µM): 1.32 °C
C=C[C@@]1(C)C=C2CC[C@@H]3[C@](C)(CCC[C@@]3(C)C(=O)O)[C@H]2CC1 — inhibition (PTGS2; enzyme activity, inhibitor; 15.63 µg/mL): 85.3%
O=C(O)c1ccc2c(c1)nc(NCCc1ccccc1)c1ncncc12 — remaining activity (DYRK1B; enzyme activity, inhibitor, radiometric; 1 µM): 123%
CCOc1ccc2cc(-c3nn(CC4CCN(C)CC4)c4ncnc(N)c34)ccc2c1 — ΔTm (Calmodulin-domain protein kinase 1 (CDPK1, Toxoplasma gondii, UniProt Q9BJF5); thermal stability, DSF; 20 µM): 12.3 °C
O=c1cc(-c2ccc(O)cc2)oc2cc(O)cc(O)c12 — inhibition (PTGS2; enzyme activity, inhibitor; 31.25 µg/mL): 100%
O=C(O)c1ccc2c(c1)nc(NCCc1cccc(F)c1)c1ccncc12 — remaining activity (DYRK1B; enzyme activity, inhibitor, radiometric; 1 µM): 106%
COC(=O)c1ccc(O)cc1 — inhibition (PTGS2; enzyme activity, inhibitor; 0.98 µg/mL): 0%
O=C(O)c1ccc2c(c1)nc(Nc1ccc3ccccc3c1)c1ccncc12 — remaining activity (DYRK3; enzyme activity, inhibitor, radiometric; 1 µM): 4%
NS(=O)(=O)c1ccc(Nc2nc(-c3ccc(F)cc3)c3ccccc3n2)cc1 — remaining binding (BRWD1 BD2; binding, competition with immobilised ligand; 1 µM): 88%
O=C(O)c1ccc2c(c1)nc(Nc1ccc(Cl)cc1)c1ncncc12 — remaining activity (DYRK1B; enzyme activity, inhibitor, radiometric; 1 µM): 80%
CCN1CCN(Cc2ccc(NC(=O)c3ccc(C)c(Oc4ccnc5[nH]ccc45)c3)cc2C(F)(F)F)CC1 — inhibition (Microtubule-associated serine/threonine-protein kinase 3 (MAST3, Homo sapiens, UniProt O60307); target engagement in cells, inhibitor, chemoproteomics; Huh-7; 1 µM): -11.3%
NS(=O)(=O)c1ccc(CNc2nc(Nc3cccc(NC(=O)N4CCCC4)c3)ncc2Br)cc1 — remaining activity (NUAK1; enzyme activity, inhibitor, radiometric; 1 µM): 11%
O=C(O)c1ccc2c(c1)nc(Nc1ccccc1)c1ccncc12 — remaining activity (DYRK3; enzyme activity, inhibitor, radiometric; 1 µM): 7%
O=C(O)c1ccc(O)cc1 — inhibition (PTGS2; enzyme activity, inhibitor; 3.9 µg/mL): 61.1%
